Data set [1] deals with BV-2. Put plainly: Anti-neuroinflammatory activity in […] assessed as reduction in LPS-induced NO production at 10 uM preincubated for 4 hrs followed by LPS stimulation for 24 hrs by Griess assay relative to control. The following applies: for inhibition at 10 µM: Mus musculus. The data set is classed as functional. The essentials: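 Mouse microglial BV-2 cells in DMEM with 10% FBS. Pretreated at 10 µM for 4 h, then LPS 500 ng/mL for 24 h. Nitrite in supernatant measured with Griess reagent at 540 nm. Means ± S.E.M., n=3.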

The subject of data set [2] is BV-2. Put plainly: Anti-neuroinflammatory activity in […] assessed as reduction in LPS-induced NO production preincubated for 4 hrs followed by LPS stimulation for 24 hrs by Griess assay. The data set is classed as functional, cell-based. The following applies: Mus musculus. The essentials:
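BV-2 cells pretreated 4 h over 0.78-100 µM (twofold series), then LPS 500 ng/mL for 24 h. Supernatant mixed 1:1 with Griess reagent, A540, against NaNO2 standard curve. IC50 by curve fitting; mean ± S.E.M. of three experiments.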

The nature of data set [3]: Cytotoxicity against […] assessed as reduction in cell viability after 24 hrs by MTT assay. In kind it is cell-based, BV-2. Conditions: BV2 cells. The essentials: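 BV-2 cells at 5 × 10^3/well, grown 12 h, then exposed to 1-100 µM for 24 h. MTT at 0.5 mg/mL final for 4 h at 37 ℃. Formazan dissolved in DMSO and read at 490 nm. CC50 as mean ± S.E.M. of three experiments.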

In data set [4] the target is Nitric oxide synthase, inducible (Mus musculus) (UniProt P29477). Put plainly: Inhibition of LPS-induced iNOS in mouse BV2 cells after 4 hrs by DAF-FMDA dye-based fluorescence assay.
Chain of Nitric oxide synthase, inducible (Mus musculus) (P29477 whole entry, looked up): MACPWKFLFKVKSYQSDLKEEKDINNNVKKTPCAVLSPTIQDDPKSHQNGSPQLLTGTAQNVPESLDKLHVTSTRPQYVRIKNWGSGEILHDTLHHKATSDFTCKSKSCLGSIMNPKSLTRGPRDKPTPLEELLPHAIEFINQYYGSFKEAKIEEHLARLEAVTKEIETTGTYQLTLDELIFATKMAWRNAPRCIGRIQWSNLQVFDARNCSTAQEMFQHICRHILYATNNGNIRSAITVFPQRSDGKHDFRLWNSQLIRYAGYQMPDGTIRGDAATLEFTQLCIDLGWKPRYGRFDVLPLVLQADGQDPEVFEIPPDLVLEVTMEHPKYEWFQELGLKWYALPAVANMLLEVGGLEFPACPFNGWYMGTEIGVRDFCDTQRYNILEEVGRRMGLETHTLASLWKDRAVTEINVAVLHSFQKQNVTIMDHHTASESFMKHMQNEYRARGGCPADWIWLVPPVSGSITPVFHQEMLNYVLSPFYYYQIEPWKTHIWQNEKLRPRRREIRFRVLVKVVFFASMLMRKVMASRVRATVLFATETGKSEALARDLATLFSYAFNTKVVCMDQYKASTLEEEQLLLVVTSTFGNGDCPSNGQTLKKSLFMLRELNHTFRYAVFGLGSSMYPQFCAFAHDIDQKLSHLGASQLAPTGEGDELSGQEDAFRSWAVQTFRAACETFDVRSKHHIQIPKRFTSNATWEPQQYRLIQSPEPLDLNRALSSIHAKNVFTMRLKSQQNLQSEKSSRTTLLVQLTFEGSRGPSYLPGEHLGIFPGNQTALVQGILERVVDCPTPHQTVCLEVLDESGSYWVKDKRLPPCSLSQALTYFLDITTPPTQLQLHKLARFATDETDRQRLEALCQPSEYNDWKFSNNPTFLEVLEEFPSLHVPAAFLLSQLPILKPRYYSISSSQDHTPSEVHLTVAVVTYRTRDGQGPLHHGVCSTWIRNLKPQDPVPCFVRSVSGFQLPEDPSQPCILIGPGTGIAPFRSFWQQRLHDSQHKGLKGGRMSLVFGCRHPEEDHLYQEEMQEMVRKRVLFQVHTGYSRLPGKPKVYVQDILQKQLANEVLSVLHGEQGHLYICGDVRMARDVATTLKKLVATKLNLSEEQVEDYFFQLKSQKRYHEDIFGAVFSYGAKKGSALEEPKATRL
The subject of data set [5] is Mus musculus. Put plainly: Anti-neuroinflammatory activity in MPTP-induced C57BL/6 mouse assessed as increase in tyrosine hydroxylase positive cells in substantia nigra at 10 to 20 mg/kg, po pre-treated daily for 7 days followed by 4 times MPTP addition at 2 hrs intervals and measured after 4 to 72 hrs post MPTP injection by DAB staining based immunohistochemistry method. The data set is classed as functional, organism-based.

In data set [6] the target is Transcription factor p65 (Mus musculus) (UniProt Q04207). Put plainly: Inhibition of LPS-induced nuclear translocation of NF-kappaB-p65 in mouse BV2 cells at 1 to 20 uM preincubated for 2 hrs followed by LPS stimulation for 2 hrs by Western blot analysis.
Chain of Transcription factor p65 (Mus musculus) (Q04207 whole entry, looked up): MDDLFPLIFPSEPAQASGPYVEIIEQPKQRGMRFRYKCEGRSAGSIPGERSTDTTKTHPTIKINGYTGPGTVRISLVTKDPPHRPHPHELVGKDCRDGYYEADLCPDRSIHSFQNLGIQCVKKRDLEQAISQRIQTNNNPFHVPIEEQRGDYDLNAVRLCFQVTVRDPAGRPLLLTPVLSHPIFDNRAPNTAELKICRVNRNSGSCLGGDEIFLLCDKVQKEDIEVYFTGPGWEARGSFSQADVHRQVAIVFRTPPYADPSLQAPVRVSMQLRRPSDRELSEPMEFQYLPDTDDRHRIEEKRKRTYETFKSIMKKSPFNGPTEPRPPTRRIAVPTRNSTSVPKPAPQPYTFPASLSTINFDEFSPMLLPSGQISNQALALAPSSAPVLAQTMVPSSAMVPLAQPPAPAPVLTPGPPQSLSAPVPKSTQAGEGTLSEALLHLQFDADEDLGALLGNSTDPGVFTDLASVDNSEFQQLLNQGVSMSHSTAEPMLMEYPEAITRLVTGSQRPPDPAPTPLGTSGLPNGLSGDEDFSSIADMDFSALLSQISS
Data set [7] relates to Mus musculus. Put plainly: Anti-neuroinflammatory activity in MPTP-induced C57BL/6 mouse assessed as alleviation of functional behaviour impairment at 10 mg/kg, po pre-treated daily for 7 days followed by 4 times MPTP addition at 2 hrs intervals and measured after 4 to 72 hrs post MPTP injection by rota rod test. In kind it is organism-based. The essentials:
(§1)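 Male C57BL/6 mice, 7-8 weeks, 20-22 g, 8 per group. Pretrained 3 days on rota-rod, up to 25 rpm, to stay on 180 s. Dosed i.g. at 10 or 20 mg/kg daily for 7 days in 0.5% methylcellulose with 1% Tween 80, vehicle for controls. Then 4 i.p. MPTP injections (20 mg/kg) at 2-h intervals. Tested at 4, 24, 48 and 72 h; mean of three runs.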

Data set [8] concerns Mus musculus. Put plainly: Anti-neuroinflammatory activity in MPTP-induced C57BL/6 mouse assessed as reduction in astroglial activation by measuring increase in glial fibrillary acidic protein expression in substantia nigra at 10 to 20 mg/kg, po pre-treated daily for 7 days followed by 4 times MPTP addition at 2 hrs intervals and measured after 4 to 72 hrs post MPTP injection by DAB staining based immunohistochemistry method. The data set is classed as functional, organism-based.

In data set [9] the test system is Mus musculus. Put plainly: Anti-neuroinflammatory activity in MPTP-induced C57BL/6 mouse assessed as increase in tyrosine hydroxylase positive cells in striatum at 10 to 20 mg/kg, po pre-treated daily for 7 days followed by 4 times MPTP addition at 2 hrs intervals and measured after 4 to 72 hrs post MPTP injection by DAB staining based immunohistochemistry method. In kind it is functional, organism-based.

For data set [10], the system named is BV-2. Put plainly: Anti-neuroinflammatory activity in […] assessed as reduction in LPS-induced TNF-alpha expression preincubated for 2 hrs followed by LPS stimulation for 24 hrs by Western blot analysis. In kind it is functional, cell-based. Summed up: (§2)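 BV-2 cells at 5 × 10^5/well, pretreated at 1, 10 or 20 µM, then LPS 500 ng/mL. Lysed in RIPA with protease/phosphatase inhibitors. 30 µg protein blotted with primary antibodies 1:1000 and HRP secondary 1:5000, ECL detection. β-actin as loading control. Expressed as fold of control; at least three independent experiments, each in duplicate.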

Data set [11] relates to BV-2. Put plainly: Anti-neuroinflammatory activity in […] assessed as reduction in LPS-induced IL-1beta expression preincubated for 2 hrs followed by LPS stimulation for 24 hrs by Western blot analysis. The data set is classed as functional, cell-based. The essentials:
as §2

The test system of data set [12] is Mus musculus. Put plainly: Anti-neuroinflammatory activity in MPTP-induced C57BL/6 mouse assessed as alleviation of functional behaviour impairment at 20 mg/kg, po pre-treated daily for 7 days followed by 4 times MPTP addition at 2 hrs intervals and measured after 4 to 72 hrs post MPTP injection by rota rod test. In kind it is organism-based. Summed up: as §1

In data set [13] the test system is BV-2. Put plainly: Anti-neuroinflammatory activity in […] assessed as reduction in LPS-induced iNOS expression preincubated for 2 hrs followed by LPS stimulation for 24 hrs by Western blot analysis. In kind it is functional, cell-based. Summed up: as §2
The test system of data set [14] is Mus musculus. Put plainly: Anti-neuroinflammatory activity in MPTP-induced C57BL/6 mouse assessed as reduction in astroglial activation by measuring increase in glial fibrillary acidic protein expression in striatum at 10 to 20 mg/kg, po pre-treated daily for 7 days followed by 4 times MPTP addition at 2 hrs intervals and measured after 4 to 72 hrs post MPTP injection by DAB staining based immunohistochemistry method. In kind it is functional, organism-based.

Data set [15] concerns BV-2. Put plainly: Anti-neuroinflammatory activity in […] assessed as reduction in LPS-induced COX-2 expression preincubated for 2 hrs followed by LPS stimulation for 24 hrs by Western blot analysis. In kind it is functional, cell-based. The essentials:
as §2

The structures appear in SMILES notation. Active and inactive are the calls of the source. The rule behind the calls is not given here.

`COC(=O)CC[C@H](NC(=O)/C=C/c1cccc(O)c1)C(=O)OC`: the inhibition entry in the data set on BV-2 [1] was “Active”.

In the case of `COC(=O)[C@H](Cc1ccccc1)NC(=O)/C=C/c1cccc(O)c1`, the inhibition result in the data set on BV-2 [1] was “Active”.

As to `COc1cc(/C=C/C(=O)N[C@@H](CCC(=O)O)C(=O)O)ccc1O`, the inhibition result in the data set on BV-2 [1] is “Active”.

`O=C(/C=C/c1ccccc1)N[C@@H](Cc1ccccc1)C(=O)O`: the IC50 in the data set with BV-2 [2] turned out to be 26.4 µM; in data set [4], 18.9 µM. The CC50 at 24 h in data set [3] was greater than 100 µM. Further, in the data set with BV-2 [1], the inhibition at 10 µM was greater than 50%.

Consider `COC(=O)[C@H](Cc1ccccc1)NC(=O)/C=C/c1ccccc1`, for which the inhibition entry with BV-2 [1] was “Active”.

For `COC(=O)[C@H](Cc1ccc(O)cc1)NC(=O)/C=C/c1cccc(O)c1`, in the data set with BV-2 [1], the inhibition entry is “Active”.

For `O=C(/C=C/c1cccc(O)c1)N[C@@H](Cc1ccccc1)C(=O)O`, the IC50 is 15.3 µM with BV-2 [2] and 29.2 µM in data set [4]. Also, the CC50 at 24 h in data set [3] is greater than 100 µM. Moreover, the inhibition at 10 µM with BV-2 [1] was greater than 50%.

As for `COC(=O)CC[C@H](NC(=O)/C=C/c1ccc(O)c(OC)c1)C(=O)OC`, in the data set with BV-2 [1], the inhibition result is “Active”.

Turning to `COC(=O)C[C@H](NC(=O)/C=C/c1cccc(O)c1)C(=O)OC`, in the data set with BV-2 [1], the inhibition result is “Active”.

Consider `O=C(/C=C/c1ccccc1)N[C@@H](Cc1ccc(O)cc1)C(=O)O`, for which the inhibition entry with BV-2 [1] is “Active”.

For the compound `COc1cc(/C=C/C(=O)N[C@@H](Cc2ccccc2)C(=O)O)ccc1O`, the IC50 with BV-2 [2] was determined as 4.41 µM; in data set [4], 2.98 µM. For the same compound, in data set [3], the CC50 at 24 h is greater than 100 µM. Besides, the inhibition at 10 µM in the data set with BV-2 [1] is greater than 50%.

As to `COC(=O)[C@H](Cc1ccccc1)NC(=O)/C=C/c1ccc(O)c(OC)c1`, the inhibition result in the data set on BV-2 [1] is “Active”.

On to `O=C(O)CC[C@H](NC(=O)/C=C/c1cccc(O)c1)C(=O)O`, for which, in the data set with BV-2 [1], the inhibition result was “Active”.

Turning to `O=C(O)C[C@H](NC(=O)/C=C/c1cccc(O)c1)C(=O)O`, in the data set on BV-2 [1], the inhibition result was “Active”.

For the compound `COC(=O)[C@H](Cc1ccccc1)NC(=O)/C=C/c1ccc(O)cc1`, the inhibition entry in the data set on BV-2 [1] is “Active”.

As to `COC(=O)CC[C@H](NC(=O)/C=C/c1ccccc1)C(=O)OC`, the inhibition entry with BV-2 [1] is “Active”.

For `O=C(/C=C/c1ccc(O)cc1)N[C@@H](Cc1ccccc1)C(=O)O`, the IC50 worked out at 10.4 µM with BV-2 [2] and 8.45 µM in data set [4]. For the same compound, the cytotoxic concentration (CC50) at 24 h in data set [3] was greater than 100 µM. In addition, the inhibition at 10 µM in the data set with BV-2 [1] is greater than 50%.

`O=C(/C=C/c1ccc(O)cc1)N[C@@H](Cc1ccc(O)cc1)C(=O)O`: the figures for the IC50 (in the data set with BV-2 [2]; in data set [4]) were 3.4 µM and 2.1 µM, respectively. Besides, the CC50 at 24 h in data set [3] was greater than 100 µM. In addition, the inhibition at 10 µM in the data set on BV-2 [1] was greater than 50%.

`O=C(O)C[C@H](NC(=O)/C=C/c1ccc(O)cc1)C(=O)O`: in the data set on BV-2 [1], the inhibition entry is “Active”.

Take `O=C(O)CC[C@H](NC(=O)/C=C/c1ccccc1)C(=O)O`: the inhibition result in the data set with BV-2 [1] was “Active”.

`COC(=O)[C@H](Cc1ccc(O)cc1)NC(=O)/C=C/c1ccccc1`: the inhibition entry in the data set with BV-2 [1] was “Active”.

For the compound `COc1cc(/C=C/C(=O)N[C@@H](Cc2ccc(O)cc2)C(=O)O)ccc1O`, the outcome with Mus musculus [5], in the data set with Mus musculus [7], with Mus musculus [8], in the data set on Mus musculus [9], in the data set on Mus musculus [12] and with Mus musculus [14] was Active. The inhibition result in data set [6] is “Active”. Moreover, the IC50 with BV-2 [2] was 2.67 µM; in data set [4] it was 1.01 µM. The CC50 at 24 h in [3] is greater than 100 µM. For the same compound, the inhibition at 10 µM in the data set with BV-2 [1] is greater than 50%. Moreover, the Activity result with BV-2 [10], in the data set on BV-2 [11], in the data set with BV-2 [13] and with BV-2 [15] was “Dose-dependent effect” each time.

For the compound `COC(=O)[C@H](Cc1ccc(O)cc1)NC(=O)/C=C/c1ccc(O)cc1`, in the data set on BV-2 [1], the inhibition entry is “Active”.

Take `COC(=O)C[C@H](NC(=O)/C=C/c1ccc(O)cc1)C(=O)OC`: in the data set with BV-2 [1], the inhibition entry was “Active”.

Turning to `O=C(/C=C/c1cccc(O)c1)N[C@@H](Cc1ccc(O)cc1)C(=O)O`, the inhibition entry with BV-2 [1] is “Active”.

Turning to `COC(=O)[C@H](Cc1ccc(O)cc1)NC(=O)/C=C/c1ccc(O)c(OC)c1`, the inhibition result in the data set with BV-2 [1] was “Active”.

Source of the values: ChEMBL document CHEMBL4229389, “Synthesis and biological evaluation of clovamide analogues as potent anti-neuroinflammatory agents in vitro and in vivo” (Eur J Med Chem, 2018).
